S1P3 antagonist: antagonists of human S1P3 receptor. Q99500. actives 0.27% (n = 170,000). inhibition, % at 4.98 µM. CHO S1P3 NFAT-BLA reporter, FRET fluorescence, antagonist mode. AID 485;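 active means inhibition above the plate cutoff, the mean inhibition of test wells on that plate plus 3 SD, cut at about 28% in these data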;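 further: cells challenged with S1P at its EC80 of 0.8 µM; blue over green emission ratio from cleaved BLA substrate after 4 h stimulation; 0% = S1P-stimulated wells and 100% = unstimulated DMSO-only wells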
Target sequence (Q99500 whole entry, looked up): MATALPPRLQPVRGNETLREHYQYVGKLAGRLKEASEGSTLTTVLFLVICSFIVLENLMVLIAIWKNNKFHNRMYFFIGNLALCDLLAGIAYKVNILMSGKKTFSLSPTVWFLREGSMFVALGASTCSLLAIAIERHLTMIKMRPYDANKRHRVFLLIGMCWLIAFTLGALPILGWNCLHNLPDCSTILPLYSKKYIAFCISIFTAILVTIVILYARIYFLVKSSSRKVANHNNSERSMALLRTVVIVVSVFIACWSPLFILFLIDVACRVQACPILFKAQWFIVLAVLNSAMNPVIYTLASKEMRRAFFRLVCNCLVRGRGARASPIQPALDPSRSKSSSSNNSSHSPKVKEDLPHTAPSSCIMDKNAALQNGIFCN
Yeast superoxide: yeast age-related superoxide inhibition as caloric restriction mimetic; S. cerevisiae aged cells, superoxide DHE fluorescence; stronger effect = lower value; superoxide response (% of plate mean), % at 10 µM; actives 0.18% (n = 330,000);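 active means superoxide response under a set limit, about three screen SD below normal, cut at about 65% in these data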;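 further: yeast aged for seven days with compound at 30 °C before DHE staining; 100% = average MFI of all compound-treated wells on the plate with controls excluded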
T cell HTS: T cell immune modulation candidate | 2C CD8+ T cell-vesicle binding, flow cytometry; stronger effect = lower value | response (vesicle binding), % at 7 µM | actives 0.068% (n = 330,000) | AID 2052;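 active means response, share of CD8 T cells binding vesicles, and their 90th percentile fluorescence all below set limits, cut at about 80% in these data, passing the limit was not always enough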;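 further: values below 100% mean blocked vesicle binding to the CD8+ T cells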
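Test system: purified 2C TCR transgenic mouse naive CD8+ T cells. Probe or stimulus: QL9-peptide-loaded Drosophila micro-vesicles bearing Ld, ICAM-1 and B7-1. Incubation: binding step 1.5 h, 37 °C, antibody labelling 20 min, ice. Measured by: flow cytometry of vesicle-bound cells.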
The depositor's hits bear a star; i = inactive; . = no result shown. Shown are actives, neighbours in structure and some others; about 0.41% of the full set was active somewhere.

SMILES	S1P3 antagonist	Yeast superoxide	T cell HTS
O=C(/C=C/c1cccs1)NNC(=O)c1cccc([N+](=O)[O-])c1	.	99	435
CSc1cccc(-n2ccc(=O)c(C)c2C)c1	.	105	349
CSc1ccc(Cl)c(C(=O)N2CCN(c3ncccn3)CC2)c1	.	108	256
c1ccc(COc2ccc(OCCN3CCCCC3)cc2)cc1	-19	93	81*
COc1cccc(N2C(=O)C(CC(=O)Nc3ccc(F)cc3)N(C3CCCCC3)C2=O)c1 (stereo not given)	103*	95	369
NS(=O)(=O)c1ccc(CCNC(=O)C2CCN(S(=O)(=O)c3cccc4cccnc34)CC2)cc1	.	96	54*
CC(C)(C)n1nnnc1C(c1cccnc1)N(Cc1ccccc1)Cc1ccco1 (stereo not given)	.	84	178
CC(C)(C)OC(=O)NCc1ccc(CNC(=O)c2nc[nH]c2C(=O)N2CCc3ccccc3C2)cc1	.	99	i
Nc1cc(C(=O)OCC(=O)NCCC2=CCCCC2)ccc1Cl	.	100	539
Cc1ccccc1C(=O)OCC(=O)Nc1cccc(S(=O)(=O)NC2=NCCC2)c1	.	106	689
CC(=O)N1CCC(=NNC(=O)c2cccs2)CC1	-3	122	0.0*
O=C(COC(=O)CCCN1C(=O)c2cccc3cccc(c23)C1=O)Nc1ccc(Cl)cc1	3	104	220
CCn1nc(C(=O)NCCc2ccc3c(c2)OCCO3)c2ccccc2c1=O	.	123	47*
O=C(OCC(=O)c1ccc(Cl)cc1Cl)c1cnccn1	.	100	397
CN(C)c1ccc(C(C(=O)NC2CCCC2)N(C(=O)c2csnn2)C2CC2)cc1 (stereo not given)	.	100	402
COc1cccc(NC(=O)c2cc([N+](=O)[O-])ccc2NC(=O)CNCC2CCCO2)c1 (stereo not given)	-16	64*	145
COc1cc(/C=C/C(=O)O[C@H]2[C@H](O[C@@H]3O[C@@H](C)[C@H](O)[C@@H](O)[C@H]3O)[C@@H](O)[C@H](OCCc3ccc(O)c(OC)c3)O[C@@H]2CO)ccc1O	.	94	245
CCn1c(COC(=O)CNC(=O)c2cc(OC)c(OC)c(OC)c2)nc2cc(S(=O)(=O)N(C)C)ccc21	.	107	310
COc1ccccc1N1CCN(C(=O)c2ccc(-c3ccccc3)cc2)CC1	.	82	209
CN(C)S(=O)(=O)c1ccc(N2CCOCC2)c(C(=O)NCc2ccc3c(c2)OCO3)c1	.	62*	0
Cc1ccc(-n2c(C)cc(C(=O)COc3cccnc3[N+](=O)[O-])c2C)cc1	-9	123	204
COc1ccc(-c2cc(CC3(C(=O)O)CCN(C(=O)OC(C)(C)C)CC3)on2)c(OC)c1	.	101	763
CCCCN(C)C(=O)c1cn(C)c2ccc(S(=O)(=O)N(C)C)cc2c1=O	87*	99	271
CCCCOc1ccc(S(=O)(=O)Nc2cc(OC)ccc2OC)cc1	55*	102	290
Cc1cccc(-n2c(N)c(-c3nc4ccccc4n3C)c3nc4ccccc4nc32)c1	17	102	267
SMILES	S1P3 antagonist	Yeast superoxide	T cell HTS
Cc1ccc(NC(=O)CNCC(c2ccccc2)N(C)C)cc1F (stereo not given)	17	104	478
Nc1ccc2c(c1)Cc1cc([N+](=O)[O-])ccc1-2	52*	115	332
Cn1cc(/C=N/n2cnc3scc(-c4ccc(Cl)cc4)c3c2=O)c2ccccc21	56*	101	261
COc1ccc(S(=O)(=O)N2CCN(S(=O)(=O)c3ccc(C(F)(F)F)cc3)CC2)cc1C	3	95	208
COc1ccc(OC)c(N(/C(N)=N/c2nc(C)cc(C)n2)S(=O)(=O)c2ccc(NC(C)=O)cc2)c1	.	132	404
CCCNS(=O)(=O)c1ccc(OCC(=O)N(C)Cc2ccccc2)cc1	8	60*	106
O=C(O)CSCCc1ccccn1	56*	93	257
CCCCCN(C(=O)CCC(=O)OCC(=O)NCc1cccc(OC)c1)c1c(N)n(CCCC)c(=O)[nH]c1=O	.	83	306
CCCc1c(C)nc(N2CCN(c3ccccc3OC)CC2)[nH]c1=O	.	100	176
COc1ccccc1NS(=O)(=O)c1cc(C)ccc1C	.	102	120
NC(=O)C1CCN(C(=O)c2cc(-c3ccc(Cl)s3)nc3ccccc23)CC1	.	90	207
Cc1ccc(N2C(=O)C(Cl)=C(N3CCCCCC3)C2=O)c(C)c1	.	97	0.0*
COc1cc(CN2CCNC(=O)C2CC(=O)NCCCC2CCCC2)cc(OC)c1 (stereo not given)	.	118	503
CCCCSC1=C(C#N)C(c2ccccc2C)CC(=O)N1 (stereo not given)	102*	131	566
CCOc1ccc(NC(=O)CSc2nnc(C)n2CC)cc1	.	100	203
CC1CN(C(=O)c2cc(S(=O)(=O)N(C)c3ccc(F)cc3)ccc2Cl)CC(C)O1 (stereo not given)	.	92	0
O=C(COC(=O)c1cccc(O)c1)Nc1ccc(S(=O)(=O)N2CCOCC2)cc1	.	100	503
Cc1ccc2c(c1)N(CC(=O)OC(CC(C)C)C(=O)NC1CCCC1)C(=O)CO2 (stereo not given)	90*	97	225
CCOC(=O)Cn1c(=O)cc(C)c2ccccc21	-8	98	241
O=C(NNC(=S)NC(=O)c1ccco1)c1ccc(F)cc1	6	194	50*
Cc1cccc(-n2ncc3c(N4CC(C)CC(C)C4)ncnc32)c1 (stereo not given)	16	92	461
CCn1c(CNc2ccccc2Cl)nnc1SCC(=O)NCc1ccccc1	70*	91	224
CC1CCCCN1C(=O)Cn1cc(C(=O)c2ccco2)c2ccccc21 (stereo not given)	96*	96	159
O=C(O)/C=C/c1cn(-c2ccccc2)nc1-c1cc2ccccc2oc1=O	1	61*	277
Nc1nc(-c2cccc(NS(=O)(=O)c3ccccc3)c2)cs1	53*	108	366
SMILES	S1P3 antagonist	Yeast superoxide	T cell HTS
O=C(NCc1ccc(Cl)cc1)c1ccc(CNc2c(N3CCOCC3)c(=O)c2=O)cc1	-6	106	154
CC(=O)c1c(C)[nH]c(C(=O)OCC(=O)Nc2ccc3c(c2)OCCO3)c1C	.	91	306
O=C(c1ccco1)c1cn(CC(=O)N2CCCCCC2)c2ccccc12	-16	96	214
CCN(C(=O)Cn1c(=O)oc2ccccc21)c1cccc(C)c1	.	118	122
CC(=O)NC(C)C(c1cccs1)N1CCN(c2ccccc2)CC1 (stereo not given)	64*	103	336
CCCCOC(=O)c1[nH]c2c(c1C)C(=O)CC(c1cc(OC)c(OC)c(OC)c1)C2 (stereo not given)	52*	107	58
CCC(=O)N(Cc1cc2ccccc2[nH]c1=O)c1ccccc1OC	.	104	562
CCCCNS(=O)(=O)c1ccc(OCC(=O)OC)cc1	-6	94	6.7*
O=C(O)c1ccccc1C(=O)OCCCc1ccncc1	.	102	422
COc1cc(SC)ccc1C(=O)OCC(=O)N1CCCC1	.	82	259
O=C(O)c1ccc2c(c1)OCCOCCOCCOCCOCCO2	.	90	202
CCOc1ccc(S(=O)(=O)/N=C(/Nc2ccc(C)c(S(=O)(=O)N3CCOCC3)c2)c2ccccc2)cc1	.	88	448
COc1ccc(C(=O)OC(C)C(=O)NC(C)CCc2ccccc2)c(OC)c1 (stereo not given)	.	96	204
COc1ccc(NC(=O)CN2CCCC2c2cccs2)cc1S(=O)(=O)N1CCCCC1 (stereo not given)	.	105	469
